# A selection: hits, their analogues and other compounds. The true share with any hit is near 4.3%.
# OX1R antag-1 – antagonists of human orexin 1 receptor (OX1R); Orexin/Hypocretin receptor type 1 (Homo sapiens), O43613; inhibition, % at 6.6 µM; hit rate 1.8% among 330,000; OX1R-expressing cells, FRET antagonist read-out; in the data active means inhibition mostly above about 38%, no sharp cut-off; inactive means mostly below about 40%;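 further: 0% = agonist challenge alone and 100% = reference antagonist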
# Target sequence (O43613 whole entry, looked up): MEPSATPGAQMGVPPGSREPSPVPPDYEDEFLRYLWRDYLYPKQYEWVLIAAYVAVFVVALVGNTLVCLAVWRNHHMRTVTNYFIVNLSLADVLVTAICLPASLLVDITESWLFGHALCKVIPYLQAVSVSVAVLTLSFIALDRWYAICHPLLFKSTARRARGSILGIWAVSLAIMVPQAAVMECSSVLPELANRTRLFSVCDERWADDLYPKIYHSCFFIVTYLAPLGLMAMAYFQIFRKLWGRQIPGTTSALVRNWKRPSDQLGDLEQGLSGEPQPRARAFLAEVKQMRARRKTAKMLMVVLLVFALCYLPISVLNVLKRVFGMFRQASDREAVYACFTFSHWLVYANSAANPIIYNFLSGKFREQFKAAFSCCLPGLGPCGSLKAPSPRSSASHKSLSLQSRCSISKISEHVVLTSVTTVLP
# TAAR1 antagonist – human TAAR1 antagonists, primary screen, Fluo-8 calcium fluorescence, CHO RD-HGA16 cells; hit rate 1.5% among 360,000; Trace amine-associated receptor 1 (Homo sapiens), Q96RJ0; inhibition, % at 3 µM; antagonist; AID 624466, 2012;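 active means inhibition above a per-plate cutoff, the mean inhibition of test compounds on that plate plus 3 SD, cut at about 49% in these data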;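 further: 0% = DMSO plus EC80 beta-PEA response and 100% = DMSO alone without agonist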
#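 Test system – hTAAR1-expressing CHO RD-HGA16 cells, Gα16-coupled · Reagent – β-PEA at EC80 concentration, post-compound challenge · Compound dosing – 3 µM, single point · Timing – 140 s kinetic read after compound, 140 s after agonist · Detection – Fluo-8 intracellular calcium dye fluorescence, real-time kinetic reads · Control set – DMSO and EC80 PEA controls · Repeats – n of 1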
# CHO parental Ca – ATP-evoked calcium signal inhibitors, parental CHO, primary screen, counter-screen for OX1R antagonist project, cell-based, fluorescence, Fluo-8 calcium dye. hit rate 0.63% among 330,000. parental CHO-K1, ATP-induced calcium, Fluo-8 fluorescence. AID 463079, 2010. inhibition, % at 5.6 µM;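 active means inhibition above that plate's mean sample inhibition plus 3 SD, cut at about 26% in these data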;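 further: 0% = ATP-challenged DMSO wells and 100% = DMSO wells without ATP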
#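 Assay system: parental CHO cells; Read-out basis: percent inhibition of ATP-evoked calcium rise, normalized to controls; Benchmarks: ATP and no-ATP DMSO wells; Compound dosing: single nominal dose of 5.6 µM per compound; Signal: Fluo-8 calcium dye fluorescence; Also added: ATP as calcium-mobilizing challenge; Repeats: singlicate.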
# GalR3 antag – GalR3 antagonists in HEK293 cells, primary screen, cell-based, fluorescence readout; AID 651719, 2012; inhibition, % at 3 µM; hit rate 0.44% among 360,000; HEK293 GalR3-CNG cAMP membrane potential fluorescence; galR3 body fused to GalR1 C-terminus; Galanin receptor type 3 (Homo sapiens), O60755;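 active means inhibition above the screen-wide average plus 3 SD, cut at about 13% in these data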;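 further: forskolin and galanin both at EC90 stimulate the cells; cAMP rise reported by CNG channel membrane potential dye signal; 0% = forskolin plus galanin with DMSO and 100% = forskolin alone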
# OX1R antag-2 – OX1R (HCRTR1) antagonists, primary screen, fluorescence, CHO/OX1R cells, Fluo-8 calcium, orexin A | Orexin/Hypocretin receptor type 1 (Homo sapiens), O43613 | AID 434989, 2010 | hit rate 0.43% among 330,000 | Fluo-8 calcium fluorescence | inhibition, % at 5 µM;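 active means inhibition above its plate's threshold, mean inhibition of all tested compounds on the plate plus 3 SD, cut at about 37% in these data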;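 further: 0% = orexin A challenge wells and 100% = SB-334867-A antagonist wells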
# TAAR1 agonist – human TAAR1 agonists, primary screen, Fluo-8 calcium fluorescence, CHO RD-HGA16 cells | Trace amine-associated receptor 1 (Homo sapiens), Q96RJ0 | vehicle wells 0%, saturating PEA agonist 100% | activation, % at 3 µM | hit rate 0.99% among 360,000 | AID 624467, 2012;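 active means activation above the mean activation of all test compounds in the run plus 3 SD, cut at about 38% in these data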
#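 Assay system – CHO-derived RD-HGA16 cells with stable Gα16 and human TAAR1 · Compound dosing – one-point dosing at 3 µM (nominal) · Incubation – 17-24 h seeding, 75 min 37 °C dye, 30 min RT · Measured by – kinetic Fluo-8 calcium fluorescence · Control set – DMSO vehicle as 0%, PEA at EC100 as 100% · Repeats – single well for each compound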
# Numbers without * were called inactive; . = no result given.
SMILES,OX1R antag-1,TAAR1 antagonist,CHO parental Ca,GalR3 antag,OX1R antag-2,TAAR1 agonist
Cc1ccc(/C=c2\sc3n(c2=O)CN(c2ccc(Br)cc2)CN=3)o1,23,18,3,-7,8,0
CC(C)(C)c1ccc(C#C[C@@H]2C=C[C@@H](O)[C@@H](COC(=O)NCc3ccccc3)O2)cc1,.,-16,.,-6,.,1
O=C(Cc1ccc([N+](=O)[O-])cc1)NNC(=O)c1ccc2c(c1)OCO2,.,-29,.,1,.,2
CN(CC(=O)Nc1cccc(F)c1)C(=O)c1ccc2c(c1)CC(c1ccccc1)OC2=O (stereo not drawn),.,58*,.,-5,.,19
CCn1cc(/C=C/c2cc[n+](C)cc2)c2ccccc21,45*,-25,-4,-12,-18,8
CCOC1=C2[C@@H](CN(S(=O)(=O)c3ccc(C)cc3)[C@H]2c2ccccc2F)[C@H]2C(=O)N(CC)C(=O)[C@H]2C1,.,-11,.,-5,.,-1
C/C(=N\Nc1cccc([N+](=O)[O-])c1)c1cc(F)ccc1O,68*,10,-9,-1,27,-2
Cc1cccc(N2CCN(C(=O)C3CCN(S(=O)(=O)c4cccc5nsnc45)CC3)CC2C)c1 (stereo not drawn),38,60*,-1,-3,-14,21
O=C(NNC(=O)c1cccc([N+](=O)[O-])c1)c1ccncc1,46*,-2,-6,-6,-5,4
CCOc1ccc(C(CCc2ccccc2)NC(=O)c2ccccc2OC)cc1OCC (stereo not drawn),14,.,24,.,47*,.
CCCCSc1nc(C)cc(C)c1S(=O)(=O)c1ccccc1C,5,25,39*,-1,23,10
C[C@H](NC(=O)c1nc[nH]c1C(=O)NC1CCNCC1)C(=O)OCc1ccccc1,5,.,-3,.,0,.
Nc1[nH]c(C(=O)c2ccc(Br)cc2)c(-c2ccc(Cl)cc2Cl)c1C(=O)NCCc1c[nH]c2ccccc12,.,-12,.,-6,.,1
O=C(/C=C/c1ccccc1)CC(=O)c1ccccc1,.,5,.,-4,.,0
COc1ccc(-c2nn(-c3ccccc3)cc2C(=O)N2CCN(S(=O)(=O)c3ccccc3[N+](=O)[O-])CC2)cc1,.,20,.,-8,.,15
CC(C)(C)N(Cc1ccccc1)C(=O)COC(=O)C1CC(=O)N(Cc2ccccc2)C1 (stereo not drawn),.,-13,.,-4,.,7
CCCCc1nc(NCCO)c(C#N)c2c1CCCC2,15,-27,50*,6,-40,3
CCC(C(=O)Oc1c(C(C)C)cccc1C(C)C)c1ccccc1 (stereo not drawn),1,-13,-7,-4,-13,12
O=C(OCn1ncc(Cl)c(Cl)c1=O)c1ccc(F)cc1,10,.,32*,.,27,.
CCc1nc2c(OCC(=O)N3CCOCC3)cccn2c1N(C)C(=O)COc1ccccc1,.,-16,.,-3,.,1
COc1ccc(N(CC(=O)NCCSCc2ccccc2C)S(=O)(=O)c2ccccc2)cc1,61,52*,-26,-6,-10,5
O=C(Nc1ccc([N+](=O)[O-])cc1)Nc1ccc(Cl)cc1F,40,-1,43*,-1,48*,17
Cc1nn(-c2ccccc2)c(C)c1NC(=O)COC(=O)CC(C)c1ccccc1 (stereo not drawn),15,12,-11,-2,-16,7
CCCOc1c(OC)cccc1C1CC(=O)Nc2cc3c(cc21)OCO3 (stereo not drawn),24,3,-24,-3,-26,11
CCC(=O)N[C@H]1CC[C@@H](CCn2cc(C3CC3)nn2)O[C@@H]1CO,.,-5,.,-6,.,3
O=C(CNc1ccccc1)N/N=C/c1ccc([N+](=O)[O-])o1,51*,-15,-6,-4,-6,3
N#CC(C#N)=C1C=C2C=C(N3CCCCC3)CCC2CC1 (stereo not drawn),42,.,101*,.,106*,.
COc1cc(C#Cc2c(-c3cncn3C)n(C)c3ccc(-c4ccc(CN5CCOCC5)cc4)cc23)cc(OC)c1,31,56*,-3,-4,3,3

# Bioassay records: PubChem, The Scripps Research Institute Molecular Screening Center
